# Laboratory results taken from ChEMBL document CHEMBL4406904, “Design, synthesis and biological activity of a novel ethylenediamine derivatives as H1 receptor antagonists” (Bioorg Med Chem, 2019).
# Activity calls are given as the source filed them. No cut-off for these calls is given here.
# Tested on: RBL-2H3
# Assay: Antiallergic activity in rat RBL2H3 cells assessed as inhibition of C48/80-induced mast cell degranulation preincubated with compound for 30 mins and then treated with C48/80 for 1 hr by neutral red dye based method
# Format: functional
# Conditions: not given
# In short: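 RBL-2H3 cells seeded at 3×10⁵/mL and left overnight at 37 °C, 5% CO₂ to adhere. Medium discarded and cells stained with 0.5% neutral red for 3 min. Degranulated cells counted per 100 mast cells. IC50 taken as the concentration giving half-maximal degranulation. DMSO blank.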
row,Compound,IC50 [nM]
1,COc1ccc(CN(CCN(C)C)c2ccccc2)cc1,143
2,COc1ccc(CN(CCN(C)C)c2ccc(N)cc2)cc1,2310
3,COc1ccc(CCN(CCN(C)C)c2ccc(N)cn2)cc1,1210
4,COc1ccc(CCN(CCN(C)C)c2ccc(C)cn2)cc1,83.9
5,COc1ccc(CCN(CCN(C)C)c2ccc(Cl)cc2)cc1,89.2
6,COc1ccc(CCN2CCC(Nc3nc4ccccc4n3Cc3ccc(F)cc3)CC2)cc1 [ASTEMIZOLE],53.3
7,COc1ccc(CCN(CCN(C)C)c2ccccc2)cc1,306
8,COc1ccc(CCN(CCN(C)C)c2ccc(N)cc2)cc1,2230
9,COc1ccc(CN(CCN(C)C)c2ccc(N)cn2)cc1,1340
10,CN(C)CCC(c1ccc(Cl)cc1)c1ccccn1 (centres undefined) [CHLORPHENIRAMINE],31.8
11,COc1ccc(CCN(CCN(C)C)c2ccccn2)cc1,129
12,COc1ccc(CN(CCN(C)C)c2ccccn2)cc1 [PYRILAMINE],81.5
13,COc1ccc(CN(CCN(C)C)c2ccc(C)cn2)cc1,28.9
14,COc1ccc(CCN(CCN(C)C)c2ccc(C)cc2)cc1,153
15,COc1ccc(CN(CCN(C)C)c2ccc(Cl)cc2)cc1,18.1
16,COc1ccc(CN(CCN(C)C)c2ccc(Cl)cn2)cc1,10.6
17,COc1ccc(CN(CCN(C)C)c2ccc(C)cc2)cc1,55.3
18,COc1ccc(CCN(CCN(C)C)c2ccc(Cl)cn2)cc1,45.3

# Tested on: RBL-2H3
# Assay: Antiallergic activity in rat RBL2H3 cells assessed as inhibition of C48/80-induced histamine release preincubated with compound for 30 mins followed by C48/80 stimulation for 1 hr
# Format: functional, cell-based
# Conditions: not given
# In short: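 RBL-2H3 cells seeded at 3×10⁵/mL and adhered overnight at 37 °C, 5% CO₂. Histamine in the supernatant derivatized with o-phthalaldehyde after HCl/NaOH addition. IC50 is the concentration halving histamine release. DMSO blank.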
row,Compound,IC50 [nM]
1,COc1ccc(CN(CCN(C)C)c2ccc(N)cc2)cc1,4060
2,COc1ccc(CCN(CCN(C)C)c2ccc(N)cn2)cc1,1910
3,COc1ccc(CCN(CCN(C)C)c2ccccc2)cc1,516
4,COc1ccc(CCN(CCN(C)C)c2ccc(N)cc2)cc1,4010
5,COc1ccc(CN(CCN(C)C)c2ccc(N)cn2)cc1,2110
6,COc1ccc(CN(CCN(C)C)c2ccc(C)cn2)cc1,48.6
7,COc1ccc(CCN(CCN(C)C)c2ccc(C)cc2)cc1,289
8,COc1ccc(CN(CCN(C)C)c2ccc(Cl)cc2)cc1,40.2
9,COc1ccc(CN(CCN(C)C)c2ccc(Cl)cn2)cc1,19.2
10,COc1ccc(CN(CCN(C)C)c2ccc(C)cc2)cc1,89.1
11,COc1ccc(CCN(CCN(C)C)c2ccc(Cl)cn2)cc1,53.1

# The remaining molecules from weak to strong by IC50, led by results:
row,IC50 [nM],Compound
1,243,COc1ccc(CN(CCN(C)C)c2ccccc2)cc1
2,159,COc1ccc(CCN(CCN(C)C)c2ccccn2)cc1
3,141,COc1ccc(CCN(CCN(C)C)c2ccc(Cl)cc2)cc1
4,102,COc1ccc(CCN(CCN(C)C)c2ccc(C)cn2)cc1
5,92.6,COc1ccc(CN(CCN(C)C)c2ccccn2)cc1 [PYRILAMINE]
6,81.9,COc1ccc(CCN2CCC(Nc3nc4ccccc4n3Cc3ccc(F)cc3)CC2)cc1 [ASTEMIZOLE]
7,53.6,CN(C)CCC(c1ccc(Cl)cc1)c1ccccn1 (centres undefined) [CHLORPHENIRAMINE]

# Tested on: RBL-2H3
# Assay: Antiallergic activity in IgE/Ag-stimulated rat RBL2H3 cells assessed as inhibition of HSA-induced beta-hexosaminidase release preincubated with compound for 30 mins and then stimulated with HSA for 15 mins followed by incubation with P-nitrophenyl-N-acetyl-beta-D-glucosaminide for 2 hrs
# Format: functional, cell-based
# Conditions: not given
# In short: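 RBL-2H3 cells (3×10⁵/mL) sensitized overnight with anti-DNP IgE at 150 ng·mL⁻¹, then washed twice in PIPES buffer pH 7.0 with glucose and 0.2% BSA. Compound applied for 30 min at 37 °C, then DNP-HSA 20 ng·mL⁻¹ for 15 min; stopped on ice. Supernatant incubated with p-nitrophenyl-N-acetyl-β-D-glucosaminide in citrate pH 4.6 for 2 h at 37 °C. Stopped with carbonate pH 10.2; A405 read. IC50 derived.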
row,Compound,IC50 [nM]
1,COc1ccc(CN(CCN(C)C)c2ccc(N)cc2)cc1,8010
2,COc1ccc(CCN(CCN(C)C)c2ccc(N)cn2)cc1,4010
3,COc1ccc(CCN(CCN(C)C)c2ccccc2)cc1,1030
4,COc1ccc(CCN(CCN(C)C)c2ccc(N)cc2)cc1,7960
5,COc1ccc(CN(CCN(C)C)c2ccc(N)cn2)cc1,4090
6,COc1ccc(CN(CCN(C)C)c2ccc(C)cn2)cc1,61.2
7,COc1ccc(CCN(CCN(C)C)c2ccc(C)cc2)cc1,561
8,COc1ccc(CN(CCN(C)C)c2ccc(Cl)cc2)cc1,71.2
9,COc1ccc(CN(CCN(C)C)c2ccc(Cl)cn2)cc1,45.5
10,COc1ccc(CN(CCN(C)C)c2ccc(C)cc2)cc1,141
11,COc1ccc(CCN(CCN(C)C)c2ccc(Cl)cn2)cc1,72.1

# Now from value to molecule:
row,IC50 [nM],Compound
1,411,COc1ccc(CN(CCN(C)C)c2ccccc2)cc1
2,319,COc1ccc(CCN(CCN(C)C)c2ccccn2)cc1
3,261,COc1ccc(CCN(CCN(C)C)c2ccc(Cl)cc2)cc1
4,211,COc1ccc(CCN(CCN(C)C)c2ccc(C)cn2)cc1
5,132,COc1ccc(CN(CCN(C)C)c2ccccn2)cc1 [PYRILAMINE]
6,156,COc1ccc(CCN2CCC(Nc3nc4ccccc4n3Cc3ccc(F)cc3)CC2)cc1 [ASTEMIZOLE]
7,121,CN(C)CCC(c1ccc(Cl)cc1)c1ccccn1 (centres undefined) [CHLORPHENIRAMINE]

# Target: Histamine H1 receptor (Homo sapiens) (UniProt P35367)
# Assay: Binding affinity to H1 receptor (unknown origin) at 0.10 umol/L
# Conditions: not given
# Chain of Histamine H1 receptor (Homo sapiens) (P35367 whole entry): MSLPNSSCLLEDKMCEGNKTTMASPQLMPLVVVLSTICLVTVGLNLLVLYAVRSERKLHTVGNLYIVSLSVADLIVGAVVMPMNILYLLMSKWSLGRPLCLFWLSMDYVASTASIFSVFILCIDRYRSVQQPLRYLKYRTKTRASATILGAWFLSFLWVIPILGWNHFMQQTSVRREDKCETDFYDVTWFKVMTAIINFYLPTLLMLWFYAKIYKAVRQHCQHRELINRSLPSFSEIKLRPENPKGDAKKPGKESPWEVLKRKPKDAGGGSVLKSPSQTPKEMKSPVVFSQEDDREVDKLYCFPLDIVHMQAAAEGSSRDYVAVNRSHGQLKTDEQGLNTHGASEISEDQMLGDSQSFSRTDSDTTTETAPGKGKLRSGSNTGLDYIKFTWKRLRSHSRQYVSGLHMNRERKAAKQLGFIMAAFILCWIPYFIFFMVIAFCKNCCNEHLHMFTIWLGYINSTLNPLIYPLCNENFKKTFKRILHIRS
row,Compound,Activity
1,COc1ccc(CN(CCN(C)C)c2ccc(C)cn2)cc1,Active
2,COc1ccc(CN(CCN(C)C)c2ccc(Cl)cc2)cc1,Active
3,COc1ccc(CN(CCN(C)C)c2ccc(Cl)cn2)cc1,Active
4,COc1ccc(CN(CCN(C)C)c2ccc(C)cc2)cc1,Active
5,COc1ccc(CCN(CCN(C)C)c2ccc(Cl)cn2)cc1,Active

# Tested on: Cavia porcellus
# Assay: In vivo antiallergic activity in histamine-induced bronchospasm guinea pig model assessed as duration of convulsions at 20 mg/kg, po by Van Arman method
# Format: functional
# Conditions: not given
# In short: (§1)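 Male guinea pigs (220–260 g), fasted 24 h with water, six per group. Compound given orally at 20 mg·kg⁻¹ in 1% CMC-Na. Animals then exposed in a closed cage to aerosolized 0.3% histamine chloride (5 mL). Convulsion (preconvulsion) time recorded; stable beyond 10 min counted as protected. Protection % derived from mean time versus control.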
row,Compound,Time [s]
1,COc1ccc(CN(CCN(C)C)c2ccc(C)cn2)cc1,371.28
2,COc1ccc(CN(CCN(C)C)c2ccc(Cl)cc2)cc1,376.58
3,COc1ccc(CN(CCN(C)C)c2ccc(Cl)cn2)cc1,398.69
4,COc1ccc(CN(CCN(C)C)c2ccc(C)cc2)cc1,348.1
5,COc1ccc(CCN(CCN(C)C)c2ccc(Cl)cn2)cc1,351.1

# Tested on: Cavia porcellus
# Assay: In vivo antiallergic activity in guinea pig assessed as protection against histamine-induced bronchospasm at 20 mg/kg, po by Van Arman method relative to control
# Format: functional
# Conditions: not given
# In short: as §1
row,Compound,Activity [%]
1,COc1ccc(CN(CCN(C)C)c2ccc(C)cn2)cc1,74.26
2,COc1ccc(CN(CCN(C)C)c2ccc(Cl)cc2)cc1,75.32
3,COc1ccc(CN(CCN(C)C)c2ccc(Cl)cn2)cc1,79.74
4,COc1ccc(CN(CCN(C)C)c2ccc(C)cc2)cc1,69.62
5,COc1ccc(CCN(CCN(C)C)c2ccc(Cl)cn2)cc1,70.22

# Tested on: not listed separately
# Assay: Acute toxicity in ip dosed histamine-induced bronchospasm guinea pig model
# Format: organism-based, Cavia porcellus
# Conditions: in vivo
row,Compound,LD50 [mg/kg]
1,COc1ccc(CN(CCN(C)C)c2ccc(C)cn2)cc1,335
2,COc1ccc(CN(CCN(C)C)c2ccc(Cl)cc2)cc1,414
3,COc1ccc(CN(CCN(C)C)c2ccc(Cl)cn2)cc1,324
4,COc1ccc(CN(CCN(C)C)c2ccc(C)cc2)cc1,401
5,COc1ccc(CCN(CCN(C)C)c2ccc(Cl)cn2)cc1,335

# Tested on: Mus musculus
# Assay: Antiallergic activity in mouse assessed as inhibition of histamine-induced increase in capillary permeability by measuring Evans blue dye concentration at 20 mg/kg administered via gavage for 1 week followed by Evans blue dye injection immediately after subcutaneous histamine injection and measured after 15 mins by UV spectrophotometric analysis
# Format: functional
# Conditions: not given
# In short: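 Mice (20–22 g), 10 per group, half male and half female. Compound suspension gavaged at 20 mg·kg⁻¹ for one week; model group given 0.5% CMC-Na. Backs depilated with 8% sodium sulfide the day before. Histamine phosphate 0.1% (50 μL) injected subcutaneously, with 0.5% Evans blue (25 mg·kg⁻¹) given i.v. via tail vein. Killed after 15 min. Stained skin extracted in acetone–saline for 48 h, centrifuged, OD read at 610 nm.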
row,Compound,Activity [mg/L]
1,CN(C)CCC(c1ccc(Cl)cc1)c1ccccn1 (centres undefined) [CHLORPHENIRAMINE],56.13
2,COc1ccc(CN(CCN(C)C)c2ccc(C)cn2)cc1,62.16
3,COc1ccc(CN(CCN(C)C)c2ccc(Cl)cc2)cc1,65.34
4,COc1ccc(CN(CCN(C)C)c2ccc(Cl)cn2)cc1,71.26
5,COc1ccc(CN(CCN(C)C)c2ccc(C)cc2)cc1,53.59
6,COc1ccc(CCN(CCN(C)C)c2ccc(Cl)cn2)cc1,55.67

# Tested on: not listed separately
# Assay: Lipid/water partition co-efficient, log P of the compound
# Format: physicochemical
# Conditions: not given
row,Compound,logP
1,COc1ccc(CN(CCN(C)C)c2ccc(N)cc2)cc1,3.13
2,COc1ccc(CCN(CCN(C)C)c2ccc(N)cn2)cc1,2.79
3,COc1ccc(CCN(CCN(C)C)c2ccccc2)cc1,4.21
4,COc1ccc(CCN(CCN(C)C)c2ccc(N)cc2)cc1,3.43
5,COc1ccc(CN(CCN(C)C)c2ccc(N)cn2)cc1,2.56
6,COc1ccc(CN(CCN(C)C)c2ccc(C)cn2)cc1,3.79
7,COc1ccc(CCN(CCN(C)C)c2ccc(C)cc2)cc1,4.68
8,COc1ccc(CN(CCN(C)C)c2ccc(Cl)cc2)cc1,4.47
9,COc1ccc(CN(CCN(C)C)c2ccc(Cl)cn2)cc1,3.87
10,COc1ccc(CN(CCN(C)C)c2ccc(C)cc2)cc1,4.43
11,COc1ccc(CCN(CCN(C)C)c2ccc(Cl)cn2)cc1,4.16

# Now from value to molecule:
row,logP,Compound
1,3.9,COc1ccc(CN(CCN(C)C)c2ccccc2)cc1
2,3.59,COc1ccc(CCN(CCN(C)C)c2ccccn2)cc1
3,4.78,COc1ccc(CCN(CCN(C)C)c2ccc(Cl)cc2)cc1
4,4.06,COc1ccc(CCN(CCN(C)C)c2ccc(C)cn2)cc1
5,3.32,COc1ccc(CN(CCN(C)C)c2ccccn2)cc1 [PYRILAMINE]

# Tested on: not listed separately
# Assay: Dissociation constant, pKa of the compound
# Format: physicochemical
# Conditions: not given
row,Compound,pKa
1,COc1ccc(CN(CCN(C)C)c2ccc(N)cc2)cc1,9.8
2,COc1ccc(CCN(CCN(C)C)c2ccc(N)cn2)cc1,9.6
3,COc1ccc(CCN(CCN(C)C)c2ccccc2)cc1,9.6
4,COc1ccc(CCN(CCN(C)C)c2ccc(N)cc2)cc1,9.8
5,COc1ccc(CN(CCN(C)C)c2ccc(N)cn2)cc1,9.4
6,COc1ccc(CN(CCN(C)C)c2ccc(C)cn2)cc1,9.6
7,COc1ccc(CCN(CCN(C)C)c2ccc(C)cc2)cc1,9.7
8,COc1ccc(CN(CCN(C)C)c2ccc(Cl)cc2)cc1,9.6
9,COc1ccc(CN(CCN(C)C)c2ccc(Cl)cn2)cc1,9.5
10,COc1ccc(CN(CCN(C)C)c2ccc(C)cc2)cc1,9.8
11,COc1ccc(CCN(CCN(C)C)c2ccc(Cl)cn2)cc1,9.4

# Further lines, results first:
row,pKa,Compound
1,9.7,COc1ccc(CN(CCN(C)C)c2ccccc2)cc1
2,9.5,COc1ccc(CCN(CCN(C)C)c2ccccn2)cc1
3,9.5,COc1ccc(CCN(CCN(C)C)c2ccc(Cl)cc2)cc1
4,9.5,COc1ccc(CCN(CCN(C)C)c2ccc(C)cn2)cc1
5,9.7,COc1ccc(CN(CCN(C)C)c2ccccn2)cc1 [PYRILAMINE]

# Tested on: Cavia porcellus
# Assay: In vivo antiallergic activity in histamine-induced bronchospasm guinea pig model assessed as duration of convulsions at 20 mg/kg by Van Arman method
# Conditions: not given
row,Compound,Time [s]
1,CN(C)CCC(c1ccc(Cl)cc1)c1ccccn1 (centres undefined) [CHLORPHENIRAMINE],367.16

# Tested on: Cavia porcellus
# Assay: In vivo antiallergic activity in guinea pig assessed as protection against histamine-induced bronchospasm at 20 mg/kg by Van Arman method relative to control
# Conditions: not given
row,Compound,Activity [%]
1,CN(C)CCC(c1ccc(Cl)cc1)c1ccccn1 (centres undefined) [CHLORPHENIRAMINE],73.43
